Measurements taken from ChEMBL document CHEMBL1138840, “Discovery of positive allosteric modulators for the metabotropic glutamate receptor subtype 5 from a series of N-(1,3-diphenyl-1H- pyrazol-5-yl)benzamides that potentiate receptor function in vivo” (J Med Chem, 2004).

Key:
[1] = biological target: Metabotropic glutamate receptor 5 (Rattus norvegicus) (UniProt P31424); experiment: Fold potentiation towards rat metabotropic glutamate receptor 5; assay type: functional
Outline: (§1)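 FLIPR calcium assay in CHO cells transfected with human or rat mGluR5. Compound added with a low glutamate concentration (300 nM), measuring increase in response; compound alone (up to 100 µM) checked for agonist activity.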

[2] = biological target: T1, Metabotropic glutamate receptor 5 (Homo sapiens, UniProt P41594); experiment: Fold potentiation in CHO cells overexpressing human metabotropic glutamate receptor 5; assay type: functional, cell-based; outline: as §1
Target sequence in this assay (P41594 21-1212 limits assumed): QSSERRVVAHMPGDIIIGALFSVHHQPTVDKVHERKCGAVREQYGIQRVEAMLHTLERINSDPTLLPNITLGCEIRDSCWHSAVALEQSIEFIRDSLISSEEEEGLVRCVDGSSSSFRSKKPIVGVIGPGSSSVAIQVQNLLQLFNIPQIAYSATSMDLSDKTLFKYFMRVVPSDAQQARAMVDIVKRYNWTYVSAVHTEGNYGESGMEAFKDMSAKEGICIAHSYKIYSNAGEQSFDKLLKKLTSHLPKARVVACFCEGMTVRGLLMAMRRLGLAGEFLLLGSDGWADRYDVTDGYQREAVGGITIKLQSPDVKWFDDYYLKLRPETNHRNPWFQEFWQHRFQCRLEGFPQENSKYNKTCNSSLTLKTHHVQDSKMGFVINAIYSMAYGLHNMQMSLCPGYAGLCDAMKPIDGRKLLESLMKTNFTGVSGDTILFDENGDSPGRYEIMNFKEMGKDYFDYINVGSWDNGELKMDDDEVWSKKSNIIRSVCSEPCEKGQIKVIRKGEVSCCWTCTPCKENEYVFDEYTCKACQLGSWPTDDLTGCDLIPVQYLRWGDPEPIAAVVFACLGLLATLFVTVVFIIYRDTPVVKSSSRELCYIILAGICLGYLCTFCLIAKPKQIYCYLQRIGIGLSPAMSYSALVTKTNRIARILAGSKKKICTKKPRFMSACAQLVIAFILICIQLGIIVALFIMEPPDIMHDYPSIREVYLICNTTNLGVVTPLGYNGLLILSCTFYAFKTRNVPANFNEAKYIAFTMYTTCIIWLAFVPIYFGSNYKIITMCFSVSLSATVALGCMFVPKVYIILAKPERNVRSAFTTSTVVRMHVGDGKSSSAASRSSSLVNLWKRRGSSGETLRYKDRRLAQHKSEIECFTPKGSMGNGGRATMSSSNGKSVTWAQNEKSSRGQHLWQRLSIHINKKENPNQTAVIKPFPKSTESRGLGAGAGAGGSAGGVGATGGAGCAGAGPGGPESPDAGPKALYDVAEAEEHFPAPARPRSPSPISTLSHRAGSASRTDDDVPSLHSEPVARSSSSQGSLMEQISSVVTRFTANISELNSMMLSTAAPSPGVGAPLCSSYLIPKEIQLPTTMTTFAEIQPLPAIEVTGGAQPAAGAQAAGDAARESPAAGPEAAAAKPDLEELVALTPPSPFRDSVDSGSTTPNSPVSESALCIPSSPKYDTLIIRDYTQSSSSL

[3] = biological target: T1, Metabotropic glutamate receptor 5; experiment: Effective concentration against metabotropic glutamate receptor 5 of human transfected into CHO cells; assay type: cell-based; outline: as §1
Target sequence in this assay (P41594 whole entry): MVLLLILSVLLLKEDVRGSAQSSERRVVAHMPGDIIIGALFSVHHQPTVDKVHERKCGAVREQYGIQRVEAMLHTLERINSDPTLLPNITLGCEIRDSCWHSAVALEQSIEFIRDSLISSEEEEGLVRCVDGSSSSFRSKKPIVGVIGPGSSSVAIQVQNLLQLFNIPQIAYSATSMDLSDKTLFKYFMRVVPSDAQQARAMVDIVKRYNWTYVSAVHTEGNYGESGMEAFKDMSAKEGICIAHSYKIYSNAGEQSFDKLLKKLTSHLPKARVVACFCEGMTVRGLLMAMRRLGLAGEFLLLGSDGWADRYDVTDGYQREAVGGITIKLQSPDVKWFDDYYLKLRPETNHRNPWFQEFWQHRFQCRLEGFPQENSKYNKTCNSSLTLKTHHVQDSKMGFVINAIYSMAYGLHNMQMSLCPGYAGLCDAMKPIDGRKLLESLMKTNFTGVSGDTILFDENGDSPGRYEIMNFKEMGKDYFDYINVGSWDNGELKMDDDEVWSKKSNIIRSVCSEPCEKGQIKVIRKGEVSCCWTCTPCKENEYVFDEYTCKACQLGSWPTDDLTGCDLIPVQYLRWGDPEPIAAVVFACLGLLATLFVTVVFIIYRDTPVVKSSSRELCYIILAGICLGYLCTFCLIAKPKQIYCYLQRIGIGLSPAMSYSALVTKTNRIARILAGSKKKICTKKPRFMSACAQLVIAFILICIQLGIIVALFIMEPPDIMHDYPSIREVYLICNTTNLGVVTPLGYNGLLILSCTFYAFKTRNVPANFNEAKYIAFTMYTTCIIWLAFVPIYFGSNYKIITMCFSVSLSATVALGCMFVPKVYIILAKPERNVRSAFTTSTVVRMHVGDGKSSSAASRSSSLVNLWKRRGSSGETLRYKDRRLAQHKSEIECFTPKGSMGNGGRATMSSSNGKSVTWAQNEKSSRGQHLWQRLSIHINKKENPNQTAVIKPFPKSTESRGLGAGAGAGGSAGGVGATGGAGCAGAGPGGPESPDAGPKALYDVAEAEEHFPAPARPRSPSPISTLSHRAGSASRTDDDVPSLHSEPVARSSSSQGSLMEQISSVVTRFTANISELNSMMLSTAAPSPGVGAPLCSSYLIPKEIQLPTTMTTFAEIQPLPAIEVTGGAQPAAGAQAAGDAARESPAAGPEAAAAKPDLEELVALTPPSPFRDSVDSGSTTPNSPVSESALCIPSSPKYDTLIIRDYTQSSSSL

[4] = biological target: Metabotropic glutamate receptor 5 (Rattus norvegicus, UniProt P31424); experiment: Effective concentration against metabotropic glutamate receptor 5 of rat; outline: as §1
Chain of Metabotropic glutamate receptor 5 (Rattus norvegicus, UniProt P31424) (P31424 whole entry): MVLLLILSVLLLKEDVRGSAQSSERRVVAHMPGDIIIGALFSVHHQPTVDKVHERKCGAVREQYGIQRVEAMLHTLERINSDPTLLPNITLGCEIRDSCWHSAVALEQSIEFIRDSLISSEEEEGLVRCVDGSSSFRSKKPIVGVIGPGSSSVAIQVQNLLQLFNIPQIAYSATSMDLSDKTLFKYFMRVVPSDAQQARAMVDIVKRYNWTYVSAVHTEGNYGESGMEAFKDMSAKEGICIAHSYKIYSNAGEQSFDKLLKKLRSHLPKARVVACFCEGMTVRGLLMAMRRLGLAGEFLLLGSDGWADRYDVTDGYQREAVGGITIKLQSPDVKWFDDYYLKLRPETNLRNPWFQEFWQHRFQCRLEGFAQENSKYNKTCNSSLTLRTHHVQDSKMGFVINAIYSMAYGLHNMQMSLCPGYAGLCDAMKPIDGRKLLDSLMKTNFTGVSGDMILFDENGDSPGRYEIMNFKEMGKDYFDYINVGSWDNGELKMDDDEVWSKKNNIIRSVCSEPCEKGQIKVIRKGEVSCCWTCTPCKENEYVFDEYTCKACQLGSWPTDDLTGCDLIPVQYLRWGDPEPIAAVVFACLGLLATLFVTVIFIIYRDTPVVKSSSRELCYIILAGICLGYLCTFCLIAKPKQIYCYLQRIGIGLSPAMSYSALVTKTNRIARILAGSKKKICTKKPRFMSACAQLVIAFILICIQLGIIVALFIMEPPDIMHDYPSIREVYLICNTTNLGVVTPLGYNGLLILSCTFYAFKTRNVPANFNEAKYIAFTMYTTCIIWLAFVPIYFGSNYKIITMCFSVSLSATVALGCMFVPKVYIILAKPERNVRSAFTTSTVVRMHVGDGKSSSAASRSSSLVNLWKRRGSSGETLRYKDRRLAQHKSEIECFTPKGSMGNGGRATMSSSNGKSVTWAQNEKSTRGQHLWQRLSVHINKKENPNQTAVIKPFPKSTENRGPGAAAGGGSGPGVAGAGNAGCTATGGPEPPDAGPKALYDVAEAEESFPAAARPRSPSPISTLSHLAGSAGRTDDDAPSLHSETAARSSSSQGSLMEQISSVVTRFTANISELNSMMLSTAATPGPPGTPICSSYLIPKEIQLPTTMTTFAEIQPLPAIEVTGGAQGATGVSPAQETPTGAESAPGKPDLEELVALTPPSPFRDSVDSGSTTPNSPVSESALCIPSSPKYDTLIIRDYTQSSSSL

Chain of Metabotropic glutamate receptor 5 (Rattus norvegicus) (P31424 21-1203 limits assumed): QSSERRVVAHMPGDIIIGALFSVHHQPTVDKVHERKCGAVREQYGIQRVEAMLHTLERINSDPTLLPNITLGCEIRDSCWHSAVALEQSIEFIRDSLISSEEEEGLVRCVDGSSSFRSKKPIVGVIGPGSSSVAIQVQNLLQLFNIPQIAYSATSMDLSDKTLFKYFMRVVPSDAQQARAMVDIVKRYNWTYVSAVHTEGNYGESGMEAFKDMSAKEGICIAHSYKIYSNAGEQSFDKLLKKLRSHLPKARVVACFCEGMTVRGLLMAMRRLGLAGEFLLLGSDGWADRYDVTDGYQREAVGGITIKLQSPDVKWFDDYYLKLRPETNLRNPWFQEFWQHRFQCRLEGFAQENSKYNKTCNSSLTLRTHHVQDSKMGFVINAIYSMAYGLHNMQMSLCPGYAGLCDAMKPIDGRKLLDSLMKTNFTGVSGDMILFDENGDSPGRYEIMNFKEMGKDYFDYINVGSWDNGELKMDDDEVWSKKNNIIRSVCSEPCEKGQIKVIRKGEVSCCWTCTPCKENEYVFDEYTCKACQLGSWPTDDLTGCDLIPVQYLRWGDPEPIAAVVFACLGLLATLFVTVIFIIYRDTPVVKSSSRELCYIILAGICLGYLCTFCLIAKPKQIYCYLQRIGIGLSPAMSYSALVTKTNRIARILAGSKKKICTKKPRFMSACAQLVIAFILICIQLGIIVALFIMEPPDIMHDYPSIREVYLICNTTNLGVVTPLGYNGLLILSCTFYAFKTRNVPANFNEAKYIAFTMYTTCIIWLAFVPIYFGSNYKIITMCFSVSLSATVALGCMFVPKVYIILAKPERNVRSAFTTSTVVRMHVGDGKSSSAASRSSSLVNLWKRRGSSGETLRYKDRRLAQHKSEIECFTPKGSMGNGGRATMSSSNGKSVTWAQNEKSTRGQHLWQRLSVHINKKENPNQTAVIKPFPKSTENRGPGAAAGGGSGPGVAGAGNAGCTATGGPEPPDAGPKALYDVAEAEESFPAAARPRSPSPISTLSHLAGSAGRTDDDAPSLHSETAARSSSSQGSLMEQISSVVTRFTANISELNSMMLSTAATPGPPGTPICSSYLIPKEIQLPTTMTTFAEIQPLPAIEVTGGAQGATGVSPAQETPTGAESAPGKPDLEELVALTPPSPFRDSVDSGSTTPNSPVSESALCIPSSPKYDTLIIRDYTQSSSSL

Potentiation [1] | Potentiation [2] | EC50 [3] | EC50 [4] | Structure (SMILES)
4.3 | 4 | – | – | N#Cc1cccc(C(=O)Nc2cc(-c3ccccc3)nn2-c2ccccc2)c1
– | 3.7 | 2500 nM | – | O=C(Nc1cc(-c2ccccc2)nn1-c1ccccc1)c1ccccc1Cl
8 | 3.6 | 290 nM | 585 nM | O=C(Nc1cc(-c2ccccc2)nn1-c1ccccc1)c1ccccn1
– | 7 | – | – | O=C(Nc1ccc(Cl)cc1CN1C(=O)c2ccccc2C1=O)c1ccccc1O
3.3 | 5.4 | 40 nM | 200 nM | O=C(Nc1cc(-c2ccccc2)nn1-c1ccccc1)c1cccc(Cl)c1
– | 0.9 | > 10000 nM | – | Cc1ccccc1C(=O)Nc1cc(-c2ccccc2)nn1-c1ccccc1
4.8 | 4.3 | 200 nM | 400 nM | O=C(Nc1cc(-c2ccccc2)nn1-c1ccccc1)c1cnccn1
3.7 | 2.5 | 1800 nM | 2900 nM | O=C(Nc1cc(-c2ccccc2)nn1-c1ccccc1)c1ccsc1
– | 6 | 740 nM | – | O=C(Nc1ccc(Br)cc1CN1C(=O)c2ccccc2C1=O)c1ccccn1
7.7 | 2.6 | 20 nM | 65 nM | O=C(Nc1cc(-c2ccccc2)nn1-c1ccccc1)c1cccc(F)c1
10.9 | 9 | 30 nM | 40 nM | Cc1ccc(C(=O)Nc2cc(-c3ccccc3)nn2-c2ccccc2)cc1
– | 7 | 245 nM | – | O=C(Nc1ccc(Cl)cc1CN1C(=O)c2ccccc2C1=O)c1ccccn1
8 | 2.9 | 30 nM | 50 nM | O=C(Nc1cc(-c2ccccc2)nn1-c1ccccc1)c1ccc(F)cc1
9.4 | 9 | 90 nM | 100 nM | Cc1cccc(C(=O)Nc2cc(-c3ccccc3)nn2-c2ccccc2)c1
6.8 | 5.2 | 19 nM | 20 nM | O=C(Nc1cc(-c2ccccc2)nn1-c1ccccc1)c1ccc(C(F)(F)F)cc1
6.3 | 6.4 | 75 nM | 100 nM | O=C(Nc1cc(-c2ccccc2)nn1-c1ccccc1)c1ccccc1F
0.9 | 0.9 | > 10000 nM | > 10000 nM | O=C(Nc1cc(-c2ccccc2)nn1-c1ccccc1)c1ccccc1O
6.4 | 2.6 | 10 nM | 20 nM | O=C(Nc1cc(-c2ccccc2)nn1-c1ccccc1)c1ccc(F)c(F)c1
5 | 5 | 40 nM | 300 nM | O=C(Nc1cc(-c2ccccc2)nn1-c1ccccc1)c1ccccc1
– | 3 | 2.36 nM | – | Fc1cccc(/C=N/N=C/c2cccc(F)c2)c1
5.3 | 2.9 | 200 nM | 400 nM | O=C(Nc1cc(-c2ccccc2)nn1-c1ccccc1)c1cccs1
4.9 | 5 | 20 nM | 100 nM | O=C(Nc1cc(-c2ccccc2)nn1-c1ccccc1)c1ccc(Cl)cc1
